“And” between values parts separate entries of the source, which are not always exact repeats. Equal entries are not always repeated.
biological target: T1, Estrogen receptor (Homo sapiens) (UniProt P03372); assay: Activation of human estrogen receptor alpha expressed in HEK293 cells at 10 uM by beta-galactosidase reporter gene assay relative to 3,17 beta-estradiol; assay type: cell-based
T1 sequence (whole entry): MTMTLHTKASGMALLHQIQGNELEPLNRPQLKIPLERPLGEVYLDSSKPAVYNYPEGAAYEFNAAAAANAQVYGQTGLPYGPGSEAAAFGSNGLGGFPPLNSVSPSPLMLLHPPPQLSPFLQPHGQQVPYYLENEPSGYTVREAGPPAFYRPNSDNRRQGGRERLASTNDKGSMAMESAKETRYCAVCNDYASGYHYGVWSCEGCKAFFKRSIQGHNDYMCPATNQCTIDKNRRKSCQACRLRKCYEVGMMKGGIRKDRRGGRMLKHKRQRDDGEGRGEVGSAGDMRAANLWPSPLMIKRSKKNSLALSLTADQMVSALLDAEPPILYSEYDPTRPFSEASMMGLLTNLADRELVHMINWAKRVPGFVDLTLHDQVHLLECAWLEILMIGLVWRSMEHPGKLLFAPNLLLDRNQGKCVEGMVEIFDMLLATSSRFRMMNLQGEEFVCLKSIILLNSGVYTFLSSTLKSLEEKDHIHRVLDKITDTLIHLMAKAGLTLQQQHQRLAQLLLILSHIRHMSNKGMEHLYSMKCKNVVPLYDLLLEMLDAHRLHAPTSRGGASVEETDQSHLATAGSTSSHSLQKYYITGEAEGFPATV
Outline: (§1)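 HEK293 cells seeded a day ahead in phenol-free DMEM with 5% delipidated FBS. Calcium phosphate transfection for 4 h with 5 ng ERα or ERβ expression vector, 75 ng pERE2TATA-LUC reporter and 20 ng pCMVβ control. Test compound at 10 µM (vehicle 0.1% v/v) for 24 h. Luciferase normalized to β-galactosidase. Activity = 100% × (test − vehicle)/(10 nM E2 − vehicle). Mean of ≥3 independent transfections.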

SMILES | Activity
CS(C)=C(C(=O)CCCc1ccccc1)C(=O)Cc1ccccc1 | 3.7%
COC(CC(=O)Cc1ccc(F)cc1)Cc1cccc2ccccc12 (single isomer, unassigned; 62a) | 0.2%
O=C(CCCc1ccccc1)CC(=O)CCc1ccccc1 | 6.1%
COc1ccc(CC2CC(CCc3ccccc3)=NO2)cc1 (single isomer, unassigned; 50b) | 16.1%
COc1ccc(CC(O)CC(=O)CCc2ccccc2)cc1 (single isomer, unassigned; 54a) | 1.6%
COc1ccccc1CC(=O)CC(Cc1cccc2ccccc12)OC (single isomer, unassigned; 63a) | 0%
COC(CC(=O)CCc1ccccc1)Cc1cccc2ccccc12 (configuration not stated) | 35.5%
O=C(CCc1ccccc1)CC(O)Cc1ccc2ccccc2c1 (single isomer, unassigned; 57a) | 12.4%
O=C(Cc1ccccc1)CC(O)Cc1ccccc1 (configuration not stated) | 8.4%
CS(C)=C(C(=O)CCCc1ccccc1)C(=O)CCc1ccccc1 | 0.6%
O=C(Cc1ccccc1)CC(O)CCc1ccccc1 (configuration not stated) | 4.3%
O=C(CCCc1ccccc1)CC(O)Cc1ccccc1 (configuration not stated) | 24.7%
Oc1ccc(CCC2=NOC(Cc3ccc(O)cc3)C2)cc1 (configuration not stated) | 81.4% and 76.2%
O=C(CC(O)Cc1ccccc1)c1ccccc1 (configuration not stated) | 5.3%
O=C(CCCc1ccccc1)CC(O)c1ccccc1 (single isomer, unassigned; 24a) | 91.4%
CS(C)=C(C(=O)CCCc1ccccc1)C(=O)c1ccccc1 | -6%
O=C(CCCc1ccccc1)CC(O)CCc1ccccc1 (configuration not stated) | 2.2%
COC(CC(=O)Cc1ccccc1)Cc1ccccc1 (configuration not stated) | 1.4%
COC(CCc1ccccc1)CC(=O)CCc1ccccc1 (configuration not stated) | 14.5%
COC(CCc1ccccc1)CC(=O)Cc1ccccc1 (configuration not stated) | 12%
COC(CC(=O)Cc1ccccc1)c1ccccc1 (configuration not stated) | 4.9%
O=C(CCc1ccccc1)CC(O)c1ccccc1 (single isomer, unassigned; 23b) | 25.3%
COC(CCc1ccccc1)CC(=O)c1ccccc1 (configuration not stated) | 38.1%
O=C(CCCc1ccccc1)CC(=O)Cc1ccccc1 | 27.7%

Further lines, results first:

Activity | SMILES
39.7% | Oc1ccccc1CCC1=NOC(Cc2ccccc2)C1 (single isomer, unassigned)
0% | c1ccc(CC2=NOC(Cc3ccccc3)C2)cc1 (single isomer, unassigned; 14b)
11.2% | c1ccc(CCC2=NOC(c3ccccc3)C2)cc1 (single isomer, unassigned; 12b)
24.3% | Oc1ccc(CCC2=NOC(Cc3ccccc3)C2)cc1 (single isomer, unassigned)
111% | Oc1ccccc1CCC1=NOC(Cc2ccccc2)C1 (configuration not stated)
67.6% | c1ccc(CCCC2=NOC(CCc3ccccc3)C2)cc1 (configuration not stated)
3.4% | c1ccc(CCC2=NOC(CCc3ccccc3)C2)cc1 (single isomer, unassigned; 18a)
-1.3% | c1ccc(CC2=NOC(Cc3ccccc3)C2)cc1 (single isomer, unassigned; 14a)
171% | Oc1ccc(CCC2=NOC(Cc3ccccc3)C2)cc1 (configuration not stated)
34.2% | Oc1ccc(CC2CC(CCc3ccccc3)=NO2)cc1 (single isomer, unassigned; 69a)
38.2% | c1ccc(CCC2=NOC(Cc3ccccc3)C2)cc1 (configuration not stated)

biological target: Estrogen receptor beta (Homo sapiens) (UniProt Q92731); assay: Activation of human estrogen receptor beta expressed in HEK293 cells at 10 uM beta-galactosidase reporter gene assay relative to 3,17-beta-estradiol; assay type: cell-based; outline: as §1
Sequence (Q92731 whole entry): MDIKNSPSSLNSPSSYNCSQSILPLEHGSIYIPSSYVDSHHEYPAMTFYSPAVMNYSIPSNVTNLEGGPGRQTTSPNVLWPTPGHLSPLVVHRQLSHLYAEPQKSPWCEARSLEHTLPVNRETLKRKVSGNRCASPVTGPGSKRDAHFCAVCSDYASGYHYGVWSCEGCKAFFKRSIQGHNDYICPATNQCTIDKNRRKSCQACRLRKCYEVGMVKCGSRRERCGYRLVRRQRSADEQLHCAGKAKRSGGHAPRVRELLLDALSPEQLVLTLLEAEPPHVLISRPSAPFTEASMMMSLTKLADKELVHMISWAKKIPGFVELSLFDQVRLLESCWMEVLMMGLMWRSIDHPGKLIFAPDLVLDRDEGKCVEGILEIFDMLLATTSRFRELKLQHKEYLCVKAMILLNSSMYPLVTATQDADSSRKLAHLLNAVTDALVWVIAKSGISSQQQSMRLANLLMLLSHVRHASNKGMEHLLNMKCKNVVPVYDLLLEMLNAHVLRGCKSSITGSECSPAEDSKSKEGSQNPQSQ

SMILES | Activity
CS(C)=C(C(=O)CCCc1ccccc1)C(=O)Cc1ccccc1 | -1.7%
COC(CC(=O)Cc1ccc(F)cc1)Cc1cccc2ccccc12 (single isomer, unassigned; 62a) | -0.6%
O=C(CCCc1ccccc1)CC(=O)CCc1ccccc1 | -1.5%
COc1ccc(CC2CC(CCc3ccccc3)=NO2)cc1 (single isomer, unassigned; 50b) | 13.2%
COc1ccc(CC(O)CC(=O)CCc2ccccc2)cc1 (single isomer, unassigned; 54a) | -0.8%
COc1ccccc1CC(=O)CC(Cc1cccc2ccccc12)OC (single isomer, unassigned; 63a) | 0%
COC(CC(=O)CCc1ccccc1)Cc1cccc2ccccc12 (configuration not stated) | 2%
O=C(CCc1ccccc1)CC(O)Cc1ccc2ccccc2c1 (single isomer, unassigned; 57a) | 6.4%
O=C(Cc1ccccc1)CC(O)Cc1ccccc1 (configuration not stated) | 1.7%
CS(C)=C(C(=O)CCCc1ccccc1)C(=O)CCc1ccccc1 | -4.6%
O=C(Cc1ccccc1)CC(O)CCc1ccccc1 (configuration not stated) | 0.2%
O=C(CCCc1ccccc1)CC(O)Cc1ccccc1 (configuration not stated) | 9.1%
Oc1ccc(CCC2=NOC(Cc3ccc(O)cc3)C2)cc1 (configuration not stated) | 4.1% and 12%
O=C(CC(O)Cc1ccccc1)c1ccccc1 (configuration not stated) | 16.9%
O=C(CCCc1ccccc1)CC(O)c1ccccc1 (single isomer, unassigned; 24a) | 147%
CS(C)=C(C(=O)CCCc1ccccc1)C(=O)c1ccccc1 | 0%
O=C(CCCc1ccccc1)CC(O)CCc1ccccc1 (configuration not stated) | -7.1%
COC(CC(=O)Cc1ccccc1)Cc1ccccc1 (configuration not stated) | 0.3%
COC(CCc1ccccc1)CC(=O)CCc1ccccc1 (configuration not stated) | 19.5%
COC(CCc1ccccc1)CC(=O)Cc1ccccc1 (configuration not stated) | 0.2%
COC(CC(=O)Cc1ccccc1)c1ccccc1 (configuration not stated) | -1.2%
O=C(CCc1ccccc1)CC(O)c1ccccc1 (single isomer, unassigned; 23b) | 2.8%
COC(CCc1ccccc1)CC(=O)c1ccccc1 (configuration not stated) | 25.8%
O=C(CCCc1ccccc1)CC(=O)Cc1ccccc1 | 4.2%

The next lines start with the values.

Activity | SMILES
30.5% | Oc1ccccc1CCC1=NOC(Cc2ccccc2)C1 (single isomer, unassigned)
0.3% | c1ccc(CC2=NOC(Cc3ccccc3)C2)cc1 (single isomer, unassigned; 14b)
8.1% | c1ccc(CCC2=NOC(c3ccccc3)C2)cc1 (single isomer, unassigned; 12b)
41.5% | Oc1ccc(CCC2=NOC(Cc3ccccc3)C2)cc1 (single isomer, unassigned)
18.4% | Oc1ccccc1CCC1=NOC(Cc2ccccc2)C1 (configuration not stated)
15.5% | c1ccc(CCCC2=NOC(CCc3ccccc3)C2)cc1 (configuration not stated)
0.2% | c1ccc(CCC2=NOC(CCc3ccccc3)C2)cc1 (single isomer, unassigned; 18a)
-0.2% | c1ccc(CC2=NOC(Cc3ccccc3)C2)cc1 (single isomer, unassigned; 14a)
143% | Oc1ccc(CCC2=NOC(Cc3ccccc3)C2)cc1 (configuration not stated)
9.1% | Oc1ccc(CC2CC(CCc3ccccc3)=NO2)cc1 (single isomer, unassigned; 69a)
1.3% | c1ccc(CCC2=NOC(Cc3ccccc3)C2)cc1 (configuration not stated)
17.2% and -3.1% | c1ccc(CCCC2=NOC(c3ccccc3)C2)cc1 (configuration not stated)
12.8% and 6.6% | c1ccc(CC2CC(c3ccccc3)=NO2)cc1 (configuration not stated)

From ChEMBL document CHEMBL1150775, “Synthesis and evaluation of estrogen agonism of diaryl 4,5-dihydroisoxazoles, 3-hydroxyketones, 3-methoxyketones, and 1,3-diketones: a compound set forming a 4D molecular library” (J Med Chem, 2008)
